A short description of data set [1]: folding enthalpy; higher = less favourable; fluorescence melt of hairpins on a sequencing array, two-state fit. As to conditions: sodium 0.088 M. The gist of the method:
(§1)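 Melting temperature and folding enthalpy were derived from bootstrapped two-state fits. The fitted temperatures were raised by 9.35 °C to agree with UV melts, and four replicates were combined by inverse variance. The underlying data were Cy3 fluorescence images of library hairpins, with annealed Cy3 and quencher oligos, on a sequenced MiSeq flow cell in 50 mM Na-HEPES pH 8.0, 25 mM NaCl, taken in 2.5 °C steps up to 60 °C, normalised to pre-quench Cy3 and to control constructs.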

A short description of data set [2]: melting temperature; fluorescence melt of hairpins on a sequencing array, two-state fit, raised by 9.35 °C to match UV melts. The following applies: sodium 0.088 M. The gist of the method: as §1

Turning to GCGGGGAGCCGC ((((....)))), the folding enthalpy in data set [1] is -14.4 kcal/mol. The Tm in data set [2] worked out at 62.7 °C.
For GCGGGGCCCGC ((((...)))) the same measures were -34.8 kcal/mol and 63.3 °C.
Take GCGGGGCCGAAAGGCCGC (((..(((....)))))): in data set [1], the folding enthalpy was -10.2 kcal/mol. For the same sequence, in data set [2], the Tm was 59.6 °C.
For GCGGGGCGAAAGCACGGC ((.(.((....)).).)) the same measures were -15.7 kcal/mol and 65.2 °C.
For GCGGGGCGAAAGCACTGC ((.(.((....)).).)) the same measures were -24.7 kcal/mol and 65.5 °C.
In the same order, the values of GCGGGGCGAAAGCGTCGC (((..((....))..))) are -36 kcal/mol and 67.8 °C.
Regarding GCGGGGGCCGC ((((...)))), the folding enthalpy in data set [1] is -9.27 kcal/mol. In addition, the Tm in data set [2] stood at 62.1 °C.
In the same order, the values of GCGGGGGTCCGC ((((....)))) are -22.6 kcal/mol and 61.7 °C.
In the same order, the values of GCGGGTCCGAAAGGACGC (((..(((....)))))) are -11.3 kcal/mol and 52.5 °C.
In the same order, the values of GCGGGTGGAAACACCTGC ((.((((....)))).)) are -37.5 kcal/mol and 59.1 °C.
With GCGGGTGGAAACACTCGC (((.(((....))).))), in data set [1], the folding enthalpy is -40.8 kcal/mol. For the same sequence, the Tm in data set [2] was determined as 60.7 °C.
In the same order, the values of GCGGGTGGAAACGTCCGC ((((..(....)..)))) are -32 kcal/mol and 53 °C.
As to GCGGGTGGCCGC ((((....)))), in data set [1], the folding enthalpy is -15.8 kcal/mol. Further, the Tm in data set [2] worked out at 62.1 °C.
In the same order, the values of GCGGGTTCCGC ((((...)))) are -25.4 kcal/mol and 57.2 °C.
For GCGGTAACCCGC ((((....)))) the same measures were -27.8 kcal/mol and 54.2 °C.
For GCGGTAATCCGC ((((....)))) the same measures were -24.7 kcal/mol and 56.2 °C.
With GCGGTACACCGC ((((....)))), in data set [1], the folding enthalpy was -40.4 kcal/mol. The Tm in data set [2] was determined as 59.1 °C.
With GCGGTACCCCGC ((((....)))), the folding enthalpy in data set [1] was -21.6 kcal/mol. In data set [2], the Tm came out at 54.5 °C.
For GCGGTACCGAAAGGTCGC (((..(((....)))))) the same measures were -26.3 kcal/mol and 55.4 °C.
In the same order, the values of GCGGTACTCCGC ((((....)))) are -23.3 kcal/mol and 64.1 °C.
For GCGGTAGAAATACCGC ((((((....)))))) the same measures were -36 kcal/mol and 66.9 °C.
Take GCGGTAGCCGC ((((...)))): the folding enthalpy in data set [1] is -11.8 kcal/mol. Besides, the Tm in data set [2] came to 61.2 °C.
Consider GCGGTAGCGAAAGCTCGC (((..(((....)))))), for which the folding enthalpy in data set [1] was -15.5 kcal/mol. In addition, in data set [2], the Tm worked out at 52.8 °C.
In the same order, the values of GCGGTAGGAAACCACCGC (((((.(....).))))) are -36.8 kcal/mol and 57.3 °C.
As for GCGGTAGGAAACTGCCGC ((((.((....)).)))), the folding enthalpy in data set [1] is -29.6 kcal/mol. Moreover, in data set [2], the Tm came to 61.6 °C.
For GCGGTAGGAAACTGCTGC ((.(.((....)).).)) the same measures were -27.5 kcal/mol and 45.5 °C.
For GCGGTATCCGC ((((...)))) the same measures were -24 kcal/mol and 54.9 °C.
For GCGGTATGCCGC ((((....)))) the same measures were -33.6 kcal/mol and 63 °C.
As to GCGGTCAACCGC ((((....)))), in data set [1], the folding enthalpy was -28.6 kcal/mol. In data set [2], the Tm amounted to 56 °C.
For GCGGTCACGAAAGTGCGC (((..(((....)))))) the same measures were -29.4 kcal/mol and 52.1 °C.
As to GCGGTCCCGAAAGGGCGC (((..(((....)))))), the folding enthalpy in data set [1] is -18.5 kcal/mol. Besides, in data set [2], the Tm stood at 60.1 °C.
For GCGGTCGAAAGACCCCGC ((((((....)))..))) the same measures were -14.9 kcal/mol and 47.5 °C.
Consider GCGGTCGAAAGACCCGC ((((((....))).))), for which the folding enthalpy in data set [1] is -24 kcal/mol. The Tm in data set [2] was 66.8 °C.
In the same order, the values of GCGGTCGAAAGACGACGC ((((((....)))..))) are -37.4 kcal/mol and 53.8 °C.
In the same order, the values of GCGGTCGACCGC ((((....)))) are -38.5 kcal/mol and 67.7 °C.
In the case of GCGGTCGCCGC ((((...)))), in data set [1], the folding enthalpy is -5.62 kcal/mol. Further, the Tm in data set [2] is 60.6 °C.
In the same order, the values of GCGGTCGGAAACAACCGC (((((.(....).))))) are -34.7 kcal/mol and 55.1 °C.
In the same order, the values of GCGGTCGGCCGC ((((....)))) are -24.2 kcal/mol and 60.1 °C.
With GCGGTCTCGAAAGAGCGC (((..(((....)))))), the folding enthalpy in data set [1] is -38.2 kcal/mol. Besides, the Tm in data set [2] is 58.6 °C.
For GCGGTGACCCGC ((((....)))) the same measures were -23.1 kcal/mol and 55.3 °C.
As to GCGGTGACGAAAGTCCGC (((..(((....)))))), the folding enthalpy in data set [1] was -30.8 kcal/mol. The Tm in data set [2] came out at 57.2 °C.
For GCGGTGCGAAAGCAAAGC ((..(((....)))..)) the same measures were -32.1 kcal/mol and 63.3 °C.
As to GCGGTGCGAAAGCAAGGC ((..(((....)))..)), the folding enthalpy in data set [1] is -19.1 kcal/mol. Besides, the Tm in data set [2] worked out at 51.2 °C.
In the same order, the values of GCGGTGCGAAAGCAGGGC ((..(((....)))..)) are -20.5 kcal/mol and 55.2 °C.
On to GCGGTGCGAAAGCGCGGC ((.(.((....)).).)), for which the folding enthalpy in data set [1] was -25 kcal/mol. For the same sequence, the Tm in data set [2] stood at 64.5 °C.
For the sequence GCGGTGCGAAAGCGCTGC ((.(.((....)).).)), in data set [1], the folding enthalpy was -21.6 kcal/mol. Further, the Tm in data set [2] was determined as 66.9 °C.
For GCGGTGGGAAACCACCAC (.(((((....))))).) the same measures were -12.4 kcal/mol and 48.1 °C.
For GCGGTGGGAAACCATCGC (((.(((....))).))) the same measures were -40.9 kcal/mol and 61.8 °C.
For GCGGTGTTCCGC ((((....)))) the same measures were -20 kcal/mol and 65.7 °C.
On to GCGGTTCCCGC ((((...)))), for which the folding enthalpy in data set [1] was -22.1 kcal/mol. In data set [2], the Tm stood at 67.5 °C.
For GCGGTTGGAAACAGCCGC ((((.((....)).)))) the same measures were -40.1 kcal/mol and 64.6 °C.
For GCGGTTGTCCGC ((((....)))) the same measures were -23.5 kcal/mol and 58.6 °C.
In the same order, the values of GCGGTTTGCCGC ((((....)))) are -41.2 kcal/mol and 60.6 °C.
Take GCGTAAAACGC ((((...)))): in data set [1], the folding enthalpy was -21.7 kcal/mol. Besides, the Tm in data set [2] was found to be 52.9 °C.
For GCGTAAGCGAAAGCTCGC (((..(((....)))))) the same measures were -17.6 kcal/mol and 48.4 °C.
In the same order, the values of GCGTAAGGAAACCTACGC (((((.(....).))))) are -40 kcal/mol and 49 °C.
For GCGTAAGGAAACTCACGC ((((.((....)).)))) the same measures were -26.5 kcal/mol and 43.8 °C.
As for GCGTAAGGAAACTTGCGC (((.(((....))).))), in data set [1], the folding enthalpy is -39.4 kcal/mol. Also, the Tm in data set [2] is 54.6 °C.
Consider GCGTAATTACGC ((((....)))), for which, in data set [1], the folding enthalpy was -30 kcal/mol. Further, the Tm in data set [2] stood at 51.7 °C.
In the same order, the values of GCGTACAGACGC ((((....)))) are -22.5 kcal/mol and 51 °C.
In the same order, the values of GCGTACGAAAGTAACCGC ((((((....)))..))) are -22.1 kcal/mol and 45 °C.
For GCGTACGAAAGTACCCGC ((((((....)))..))) the same measures were -14.2 kcal/mol and 40.2 °C.
With GCGTACGCGAAAGCGCGC (((..(((....)))))), the folding enthalpy in data set [1] was -16.8 kcal/mol. For the same sequence, the Tm in data set [2] came to 58.5 °C.
For GCGTACGGAAACGCACGC ((((.((....)).)))) the same measures were -46.7 kcal/mol and 55.4 °C.
For GCGTACGGAAACGTGCGC (((.(((....))).))) the same measures were -54.1 kcal/mol and 64.6 °C.
For GCGTACGGAAACGTGTGC ((..(((....)))..)) the same measures were -29.1 kcal/mol and 44.7 °C.
Turning to GCGTACGGACGC ((((....)))), in data set [1], the folding enthalpy was -29.5 kcal/mol. Further, the Tm in data set [2] was 52.9 °C.
In the same order, the values of GCGTACTCACGC ((((....)))) are -19.5 kcal/mol and 52.3 °C.
In the same order, the values of GCGTAGAAATACGC (((((....))))) are -25.1 kcal/mol and 55.2 °C.
In the same order, the values of GCGTAGAGACGC ((((....)))) are -13.3 kcal/mol and 49.1 °C.
With GCGTAGCGAAAGCAAGGC ((.(.((....)).).)), the folding enthalpy in data set [1] was -7.5 kcal/mol. For the same sequence, in data set [2], the Tm was found to be 35.5 °C.
In the same order, the values of GCGTAGCGAAAGCAGCGC (((..((....))..))) are -16.6 kcal/mol and 65.4 °C.
For GCGTAGCGAAAGCGAGGC ((.(.((....)).).)) the same measures were -7.75 kcal/mol and 46.6 °C.
With GCGTAGCGAAAGCGTCGC (((..((....))..))), the folding enthalpy in data set [1] was -20.5 kcal/mol. Besides, the Tm in data set [2] worked out at 61.4 °C.
For GCGTAGCGAAAGCTCAGC ((..(((....)))..)) the same measures were -10.8 kcal/mol and 46 °C.
In the same order, the values of GCGTAGCGAAAGCTCCGC (((.(((....))).))) are -40 kcal/mol and 49.7 °C.
As to GCGTAGCGAAAGCTTCGC (((.(((....))).))), in data set [1], the folding enthalpy is -36.2 kcal/mol. In addition, the Tm in data set [2] came to 55 °C.

These data come from the array DNA melting data of Ke et al. (doi:10.1101/2024.01.08.574731).
